Assay results from ChEMBL document CHEMBL5678806, “NMS-P937, an orally available, specific small-molecule polo-like kinase 1 inhibitor with antitumor activity in solid and hematologic malignancies” (Mol Cancer Ther, 2012).
Calls of active or inactive are those of the source. No cut-off for these calls is given here.

How the values were obtained:
[1] = Antiproliferative activity against human Lovo/DX cells assessed as inhibition of cell growth incubated for 72 hrs by cell-titer glo assay; type: functional, cell-based
In short: (§1)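 Cells seeded at 10,000–30,000/cm² (adherent) or 100,000/mL (nonadherent) in medium with 10% fetal calf serum; after 24 h, treated in duplicate with serial dilutions for 72 h. Viable cell number read by CellTiter-Glo luminescence; IC50 from sigmoidal fit; at least two independent experiments.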

[2] = Inhibition of AUR2 (unknown origin) in presence of [gamma-33P]ATP; design: species or system Homo sapiens
A498 = test: Antiproliferative activity against human A498 cells assessed as inhibition of cell growth incubated for 72 hrs by cell-titer glo assay; type: functional, cell-based; conditions: A498, 72 h
In short: (§2)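 Cells seeded 10,000–30,000/cm² (adherent) or 100,000/mL (suspension) in medium with 10% fetal calf serum; after 24 h treated in duplicate with serial dilutions for 72 h. Viable cells read by CellTiter-Glo luminescence; IC50 from sigmoidal fit; at least two independent experiments.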

[3] = biological target: Insulin receptor-related protein (Homo sapiens) (UniProt P14616); test: Inhibition of N-terminal 6His-tagged recombinant human IRR (944 to 1266 residues) expressed in baculovirus infected Sf21 cells assessed as residual activity at 0.1 uM relative to control
Insulin receptor-related protein (Homo sapiens), sequence (P14616 27-742 limits assumed): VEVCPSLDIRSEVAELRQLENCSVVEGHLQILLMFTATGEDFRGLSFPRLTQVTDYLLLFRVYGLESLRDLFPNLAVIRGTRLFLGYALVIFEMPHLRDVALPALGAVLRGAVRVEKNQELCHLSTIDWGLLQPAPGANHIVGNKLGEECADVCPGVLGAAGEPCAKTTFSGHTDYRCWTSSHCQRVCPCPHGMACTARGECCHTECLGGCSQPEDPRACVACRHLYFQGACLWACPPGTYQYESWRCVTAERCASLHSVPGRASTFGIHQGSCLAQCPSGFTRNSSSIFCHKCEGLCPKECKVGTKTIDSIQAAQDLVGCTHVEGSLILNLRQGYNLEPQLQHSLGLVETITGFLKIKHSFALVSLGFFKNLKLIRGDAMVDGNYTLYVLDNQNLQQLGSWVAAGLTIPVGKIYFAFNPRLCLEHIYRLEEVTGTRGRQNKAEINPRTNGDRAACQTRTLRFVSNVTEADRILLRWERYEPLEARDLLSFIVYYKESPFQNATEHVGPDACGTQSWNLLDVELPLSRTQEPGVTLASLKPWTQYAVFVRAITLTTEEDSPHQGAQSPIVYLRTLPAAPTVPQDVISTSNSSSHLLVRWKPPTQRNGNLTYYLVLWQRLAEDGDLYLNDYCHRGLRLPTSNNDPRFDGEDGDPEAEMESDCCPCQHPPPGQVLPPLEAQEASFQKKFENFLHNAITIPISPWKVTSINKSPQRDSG
Insulin receptor-related protein (Homo sapiens), sequence (P14616 747-1297 limits assumed): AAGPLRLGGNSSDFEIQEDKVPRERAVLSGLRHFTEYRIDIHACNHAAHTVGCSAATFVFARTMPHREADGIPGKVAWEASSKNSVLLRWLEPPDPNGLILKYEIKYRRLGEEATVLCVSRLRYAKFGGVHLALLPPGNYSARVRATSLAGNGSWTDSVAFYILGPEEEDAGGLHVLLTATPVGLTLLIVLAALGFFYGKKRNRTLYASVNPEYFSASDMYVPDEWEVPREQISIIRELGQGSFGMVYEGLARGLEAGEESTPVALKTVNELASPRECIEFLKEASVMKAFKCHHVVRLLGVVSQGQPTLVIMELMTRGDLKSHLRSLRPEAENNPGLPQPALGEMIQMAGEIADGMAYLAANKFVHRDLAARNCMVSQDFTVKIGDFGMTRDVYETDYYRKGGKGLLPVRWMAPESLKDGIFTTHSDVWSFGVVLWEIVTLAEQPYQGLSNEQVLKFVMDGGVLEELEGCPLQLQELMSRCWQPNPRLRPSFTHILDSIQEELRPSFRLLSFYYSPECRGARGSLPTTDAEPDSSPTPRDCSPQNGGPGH

Calu-3 = test: Antiproliferative activity against human Calu-3 cells assessed as inhibition of cell growth incubated for 72 hrs by cell-titer glo assay; type: functional, cell-based; conditions: Calu-3, 72 h; in short: as §2
HDQ-P1 = test: Antiproliferative activity against human HDQ-P1 cells assessed as inhibition of cell growth incubated for 72 hrs by cell-titer glo assay; type: functional, cell-based; conditions: HDQ-P1, 72 h
In short: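 Cells seeded at 10,000–30,000/cm² (adherent) in medium with 10% fetal calf serum; after 24 h treated in duplicate with serial dilutions for 72 h. Viable cell number read by CellTiter-Glo luminescence. IC50 from sigmoidal curve fit; at least two independent experiments.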

[4] = biological target: SRSF protein kinase 3 (Homo sapiens) (UniProt Q9UPE1); test: Inhibition of N-terminal 6His-tagged recombinant human full-length MSSK1 expressed in baculovirus infected Sf21 cells assessed as residual activity at 1 uM relative to control
NCI-H460 = test: Antiproliferative activity against human NCI-H460 cells assessed as inhibition of cell growth incubated for 72 hrs by cell-titer glo assay; type: functional, cell-based; conditions: NCI-H460, 72 h
In short: (§3)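 Cells from ATCC or ECACC, kept in supplier-recommended medium with 1% penicillin-streptomycin at 37°C, 5% CO₂. Seeded at 10,000–30,000/cm² (adherent) or 100,000/mL (nonadherent) in medium with 10% fetal calf serum. Dosed after 24 h in duplicate with serial dilutions. Viable cells read by CellTiter-Glo 72 h later. IC50 from sigmoidal fit. At least two independent experiments.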

[5] = biological target: Mitogen-activated protein kinase 14 (Homo sapiens, UniProt Q16539); test: Inhibition of P38alpha (unknown origin) in presence of [gamma-33P]ATP
CAL-12T = test: Antiproliferative activity against human CAL-12T cells assessed as inhibition of cell growth incubated for 72 hrs by cell-titer glo assay; type: functional, cell-based; in short: as §2
KG-1 = test: Antiproliferative activity against human KG-1 cells assessed as inhibition of cell growth incubated for 72 hrs by cell-titer glo assay; type: functional, cell-based; conditions: KG-1, 72 h; in short: as §1
[6] = biological target: Casein kinase I isoform delta (Homo sapiens) (UniProt P48730); test: Inhibition of N-terminal GST-tagged recombinant human CK1delta (1 to 294 residues) expressed in E. coli assessed as residual activity at 1 uM relative to control
NCI-H889 = test: Antiproliferative activity against human NCI-H889 cells assessed as inhibition of cell growth incubated for 72 hrs by cell-titer glo assay; type: functional, cell-based; conditions: NCI-H889, 72 h; in short: as §3
SNB-19 = test: Antiproliferative activity against human SNB-19 cells assessed as inhibition of cell growth incubated for 72 hrs by cell-titer glo assay; type: functional, cell-based; conditions: SNB-19, 72 h
[7] = biological target: cAMP-dependent protein kinase catalytic subunit PRKX (Homo sapiens) (UniProt P51817); test: Inhibition of N-terminal 6His-tagged recombinant full-length human PrKX expressed in baculovirus infected Sf21 cells assessed as residual activity at 1 uM relative to control
cAMP-dependent protein kinase catalytic subunit PRKX (Homo sapiens), sequence (P51817 whole entry): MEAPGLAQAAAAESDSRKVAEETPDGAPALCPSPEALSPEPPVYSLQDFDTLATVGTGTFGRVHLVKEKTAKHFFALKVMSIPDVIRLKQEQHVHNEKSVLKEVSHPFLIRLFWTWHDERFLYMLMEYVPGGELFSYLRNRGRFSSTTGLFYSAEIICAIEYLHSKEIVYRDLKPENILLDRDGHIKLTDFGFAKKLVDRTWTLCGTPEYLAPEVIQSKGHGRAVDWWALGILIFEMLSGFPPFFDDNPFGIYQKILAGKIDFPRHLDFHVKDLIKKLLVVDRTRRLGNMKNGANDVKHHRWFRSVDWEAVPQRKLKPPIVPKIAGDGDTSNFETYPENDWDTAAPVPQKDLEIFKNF

[8] = biological target: Casein kinase I homolog 1 (Saccharomyces cerevisiae S288c) (UniProt P23291); test: Inhibition of yeast CK1 assessed as residual activity at 0.1 uM relative to control
Casein kinase I homolog 1 (Saccharomyces cerevisiae S288c), sequence (P23291 whole entry): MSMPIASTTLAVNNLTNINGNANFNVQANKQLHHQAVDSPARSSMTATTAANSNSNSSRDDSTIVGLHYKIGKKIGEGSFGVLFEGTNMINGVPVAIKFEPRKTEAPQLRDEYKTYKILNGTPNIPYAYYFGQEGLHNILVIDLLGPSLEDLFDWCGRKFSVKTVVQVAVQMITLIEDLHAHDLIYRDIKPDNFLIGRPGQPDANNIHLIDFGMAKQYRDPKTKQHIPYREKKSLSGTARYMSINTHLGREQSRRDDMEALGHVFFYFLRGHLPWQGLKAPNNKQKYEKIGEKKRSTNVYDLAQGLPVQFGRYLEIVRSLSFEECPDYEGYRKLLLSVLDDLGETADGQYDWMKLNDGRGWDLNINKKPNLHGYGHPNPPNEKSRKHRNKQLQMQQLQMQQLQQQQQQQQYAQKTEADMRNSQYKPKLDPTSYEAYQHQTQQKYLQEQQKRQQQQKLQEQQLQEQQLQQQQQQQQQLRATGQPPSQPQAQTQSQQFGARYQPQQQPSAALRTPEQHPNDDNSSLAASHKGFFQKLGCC

A2780 [9] = test: Induction of mitosis in human A2780 cells at 0.0001 to 100 uM incubated for upto 24 hrs followed by compound washout by cell titer glow assay; type: functional, cell-based; conditions: dose 0.0001-100 µM
SW-620 = test: Antiproliferative activity against human SW620 cells assessed as inhibition of cell growth incubated for 72 hrs by cell-titer glo assay; type: functional, cell-based; conditions: SW-620, 72 h
A2780 [10] = test: Induction of cell cycle arrest in human A2780 cells assessed as accumulation of cells in G2/M phase by measuring CDK1 phosphorylation on Tyr15 incubated for 24 hrs by Western blotting analysis; type: functional, cell-based; conditions: dose 0.02-0.2 µmol/L
In short: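 A2780 ovarian carcinoma cells treated 24 h with a range of concentrations, with DMSO and nocodazole controls. 20 µg protein extract separated by SDS-PAGE and immunoblotted with chemiluminescent detection. Probed for total and phospho-Thr210 PLK1, phospho-Ser10 histone H3, phospho-Thr199 NPM and phospho-Tyr15 CDK1. Total NPM, tubulin and total CDK1 served as loading controls.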

[11] = biological target: Serine/threonine-protein kinase PAK 3 (Homo sapiens) (UniProt O75914); test: Inhibition of C-terminal 6His-tagged recombinant human full-length PAK3 expressed in baculovirus infected Sf21 cells assessed as residual activity at 1 uM relative to control
Serine/threonine-protein kinase PAK 3 (Homo sapiens), sequence (O75914 whole entry, looked up): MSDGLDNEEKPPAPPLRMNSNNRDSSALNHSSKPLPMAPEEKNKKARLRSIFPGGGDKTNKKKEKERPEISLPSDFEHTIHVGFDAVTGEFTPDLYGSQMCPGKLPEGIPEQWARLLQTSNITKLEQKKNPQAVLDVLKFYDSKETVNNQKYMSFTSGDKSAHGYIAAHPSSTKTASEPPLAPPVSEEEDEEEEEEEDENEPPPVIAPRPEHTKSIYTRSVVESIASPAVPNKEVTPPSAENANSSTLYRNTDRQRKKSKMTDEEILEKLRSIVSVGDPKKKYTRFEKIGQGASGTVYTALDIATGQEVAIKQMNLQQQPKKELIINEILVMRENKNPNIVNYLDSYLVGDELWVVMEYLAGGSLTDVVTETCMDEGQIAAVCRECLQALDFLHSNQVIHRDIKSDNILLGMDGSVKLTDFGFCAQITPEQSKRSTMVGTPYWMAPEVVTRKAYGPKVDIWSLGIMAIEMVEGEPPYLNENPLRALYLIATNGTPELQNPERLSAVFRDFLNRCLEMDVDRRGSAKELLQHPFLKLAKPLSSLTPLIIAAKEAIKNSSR

HCC 2998 = test: Antiproliferative activity against human HCC 2998 cells assessed as inhibition of cell growth incubated for 72 hrs by cell-titer glo assay; type: functional, cell-based; conditions: HCC 2998, 72 h; in short: as §1
[12] = biological target: Inhibitor of nuclear factor kappa-B kinase subunit beta (Homo sapiens) (UniProt O14920); test: Inhibition of N-terminal His6 tagged recombinant full-length human IKKbeta expressed in baculovirus infected Sf21 cells assessed as residual activity at 1 uM relative to control
Inhibitor of nuclear factor kappa-B kinase subunit beta (Homo sapiens), sequence (O14920 whole entry): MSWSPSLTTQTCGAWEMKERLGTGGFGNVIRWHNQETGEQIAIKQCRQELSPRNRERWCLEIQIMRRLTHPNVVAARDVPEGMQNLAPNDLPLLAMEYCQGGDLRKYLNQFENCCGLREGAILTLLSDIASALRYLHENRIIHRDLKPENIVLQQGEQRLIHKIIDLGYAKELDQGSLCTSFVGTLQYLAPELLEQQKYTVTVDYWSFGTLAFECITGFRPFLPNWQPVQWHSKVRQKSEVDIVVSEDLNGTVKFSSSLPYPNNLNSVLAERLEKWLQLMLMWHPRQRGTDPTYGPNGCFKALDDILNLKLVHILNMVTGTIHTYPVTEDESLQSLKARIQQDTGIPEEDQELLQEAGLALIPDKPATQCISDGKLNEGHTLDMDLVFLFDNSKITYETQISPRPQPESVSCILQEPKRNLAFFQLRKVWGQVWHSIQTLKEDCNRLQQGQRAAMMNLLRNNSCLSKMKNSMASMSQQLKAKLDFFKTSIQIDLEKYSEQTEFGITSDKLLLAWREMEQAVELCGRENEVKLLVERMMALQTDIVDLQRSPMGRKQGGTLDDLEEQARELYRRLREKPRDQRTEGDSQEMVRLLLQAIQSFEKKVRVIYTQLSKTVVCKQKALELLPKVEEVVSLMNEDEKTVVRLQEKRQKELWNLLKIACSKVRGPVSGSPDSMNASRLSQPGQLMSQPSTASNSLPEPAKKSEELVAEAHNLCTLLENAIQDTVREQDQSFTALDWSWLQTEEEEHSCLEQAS

[13] = biological target: Ribosomal protein S6 kinase alpha-1 (Rattus norvegicus) (UniProt Q63531); test: Inhibition of N-terminal His6 and HA (YPYDV PDYA) tagged recombinant full-length (1 to end residues) rat Rsk1 expressed in baculovirus infected Sf21 cells assessed as residual activity at 0.1 uM relative to control
U-937 = test: Antiproliferative activity against human U-937 cells assessed as inhibition of cell growth incubated for 72 hrs by cell-titer glo assay; type: functional, cell-based; conditions: U-937, 72 h
[14] = biological target: Ephrin type-B receptor 3 (Homo sapiens) (UniProt P54753); test: Inhibition of N-terminal His6-tagged recombinant human EphB3 (599 to 920 residues) expressed in baculovirus infected Sf21 cells assessed as residual activity at 1 uM relative to control
Ephrin type-B receptor 3 (Homo sapiens), sequence (P54753 whole entry, the tested form may be a part): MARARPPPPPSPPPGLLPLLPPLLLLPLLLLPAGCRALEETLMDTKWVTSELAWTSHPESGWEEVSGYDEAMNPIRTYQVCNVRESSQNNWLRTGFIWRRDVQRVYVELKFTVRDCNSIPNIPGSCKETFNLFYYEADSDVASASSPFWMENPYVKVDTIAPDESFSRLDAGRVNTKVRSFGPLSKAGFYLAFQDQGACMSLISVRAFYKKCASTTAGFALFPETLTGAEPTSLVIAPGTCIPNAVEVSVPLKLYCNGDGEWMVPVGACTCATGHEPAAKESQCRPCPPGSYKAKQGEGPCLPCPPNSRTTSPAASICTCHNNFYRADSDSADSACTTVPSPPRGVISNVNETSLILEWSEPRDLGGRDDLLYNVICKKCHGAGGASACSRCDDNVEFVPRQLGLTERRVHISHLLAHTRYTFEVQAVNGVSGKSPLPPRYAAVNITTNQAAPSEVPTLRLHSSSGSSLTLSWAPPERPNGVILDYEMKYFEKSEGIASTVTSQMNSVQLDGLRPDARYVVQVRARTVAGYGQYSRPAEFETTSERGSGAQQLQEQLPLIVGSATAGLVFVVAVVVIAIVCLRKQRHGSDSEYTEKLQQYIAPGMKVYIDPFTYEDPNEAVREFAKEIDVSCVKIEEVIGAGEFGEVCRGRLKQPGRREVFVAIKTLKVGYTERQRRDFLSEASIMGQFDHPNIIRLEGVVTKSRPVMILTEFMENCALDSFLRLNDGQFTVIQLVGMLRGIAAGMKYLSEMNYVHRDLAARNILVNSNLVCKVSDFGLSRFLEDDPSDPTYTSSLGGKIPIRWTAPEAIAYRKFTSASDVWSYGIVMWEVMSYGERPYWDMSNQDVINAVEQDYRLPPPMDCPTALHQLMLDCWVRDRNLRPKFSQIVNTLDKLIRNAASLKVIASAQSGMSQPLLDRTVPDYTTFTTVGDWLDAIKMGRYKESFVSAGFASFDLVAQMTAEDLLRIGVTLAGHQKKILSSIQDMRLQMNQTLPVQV

[15] = biological target: Dual specificity protein kinase CLK2 (Homo sapiens) (UniProt P49760); test: Inhibition of N-terminal GST-tagged recombinant human CLK2 (138 to end residues) expressed in baculovirus infected Sf21 cells assessed as residual activity at 0.1 uM relative to control
Dual specificity protein kinase CLK2 (Homo sapiens), sequence (P49760 whole entry, looked up): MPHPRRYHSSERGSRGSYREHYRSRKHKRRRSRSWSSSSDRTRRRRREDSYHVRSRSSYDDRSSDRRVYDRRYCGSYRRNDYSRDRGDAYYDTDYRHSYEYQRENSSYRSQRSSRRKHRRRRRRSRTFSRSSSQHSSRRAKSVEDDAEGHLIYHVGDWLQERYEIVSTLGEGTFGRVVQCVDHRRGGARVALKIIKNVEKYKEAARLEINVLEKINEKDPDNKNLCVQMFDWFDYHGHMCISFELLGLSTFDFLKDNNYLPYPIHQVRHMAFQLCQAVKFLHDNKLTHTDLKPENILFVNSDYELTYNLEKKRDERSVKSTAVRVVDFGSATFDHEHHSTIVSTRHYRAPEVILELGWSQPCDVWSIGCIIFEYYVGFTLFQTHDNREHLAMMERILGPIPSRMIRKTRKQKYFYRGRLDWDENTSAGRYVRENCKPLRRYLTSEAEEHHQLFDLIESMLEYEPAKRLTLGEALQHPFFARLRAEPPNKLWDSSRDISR

## CN1CCN(c2ccc(OC(F)(F)F)c(Nc3ncc4c(n3)-c3c(c(C(N)=O)nn3CCO)CC4)c2)CC1 [ONVANSERTIB]
[1]
  IC50: 1.72 µM
[2]
  IC50: > 10 µM
A498
  IC50: 1.07 µM
[3]
  Activity: 125%
Calu-3
  IC50: 0.629 µM
HDQ-P1
  IC50: 0.051 µM
[4]
  Activity: 89%
NCI-H460
  IC50: 0.109 µM
[5]
  IC50: > 10 µM
CAL-12T
  IC50: 0.191 µM
KG-1
  IC50: 0.058 µM
[6]
  Activity: 73%
NCI-H889
  IC50: 0.135 µM
SNB-19
  IC50: 0.224 µM
[7]
  Activity: 69%
[8]
  Activity: 42%
A2780 [9]
  Activity: Active
SW-620
  IC50: 0.037 µM
A2780 [10]
  Activity: Dose-Dependent Effect
[11]
  Activity: 90%
HCC 2998
  IC50: 0.132 µM
[12]
  Activity: 127%
[13]
  Activity: 113%
U-937
  IC50: 0.041 µM
[14]
  Activity: 87%
[15]
  Activity: 52%
